# Dynein transport: blocks dynein driven cargo transport along microtubules. 3617.4 mouse cells, GR-EGFP nuclear translocation imaging; test concentration mostly 20 µM; stimulated with dexamethasone, 1 µM; active compounds read low. z-score, hits read low. hit rate 0.47% among 220,000;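 active = plate z-score of nuclear minus cytoplasmic receptor signal below a set negative limit, without overly bright fluorescence or cell loss, cut at about -3.5 in these data, passing the limit was not always enough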;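 also: z-score of nuclear minus cytoplasmic ring GR-EGFP intensity difference per well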
#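 medium = tetracycline-free induction medium containing charcoal-stripped FBS | probe or stimulus = dexamethasone, 1.0 µM final | timing = 48 h induction, then 1 h compound, then 30 min agonist, 37 °C | detection = automated 10x imaging of fixed Hoechst-stained cells | read-out basis = nuclear versus cytoplasmic GR-EGFP signal, averaged per well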
# Mdm2 ligase inh: inhibitors of human Mdm2 E3 ubiquitin ligase. Q00987. cell-based MDM2 ubiquitination luciferase reporter, 2 h; 0 = plate control, 100 = twice control, blank-subtracted. signal enhancement, % at 5 µM. hit rate 0.11% among 210,000. AID 1230;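 active = signal enhancement of 30% or more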;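 also: luminescence tracks abundance of the self-degrading MDM2-luciferase fusion protein; higher signal means inhibition of MDM2 E3 ligase activity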
#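 system = mammalian cells stably expressing self-ubiquitinating, self-degrading MDM2 E3–luciferase fusion | quantity = 2000 cells per well seeded | incubation = 4 h cell settling then 2 h compound exposure, 37 °C | signal = SteadyLite luminescence, 15 min reagent step | benchmarks = plate control and blank wells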
# CHOP UPR activ: activators of apoptotic arm of unfolded protein response (CHOP) | CHO-CHOP luciferase reporter, UPR activation, luminescence; percent of tunicamycin response over DMSO baseline | activation, % at 10 µM | hit rate 0.34% among 330,000;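 active = at 10 µM dose, activation of 40% or more, normalized to positive control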;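 also: 100% = tunicamycin at 10 µg/mL and 0% = DMSO alone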
#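 System: CHO-CHOP luciferase reporter cell line | Buffer or medium: F12 medium containing 10% fetal bovine serum | Doses: One dose, 10 µM in 0.5% DMSO | Times: 6 h compound exposure at 37 °C after overnight seeding | Signal: Luciferase luminescence | Read-out: % activation vs tunicamycin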
# UPR XBP1 act: activators of adaptive arm of unfolded protein response (XBP1); CHO-XBP1 luciferase reporter, IRE1-XBP1 UPR activation, luminescence; percent of tunicamycin response, DMSO as zero; activation, % at 20 µM; hit rate 0.33% among 330,000;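 active = versus positive control, 20 µM dose yields 30% or more activation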;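 also: 100% = tunicamycin at 10 µg/mL and 0% = DMSO only wells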
#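 Material: CHO cell line with stable XBP1 luciferase reporter; schedule: 16-18 h cell attachment at 37 °C, then 6 h compound exposure; signal: glow luminescence from Steady-Glo reagent; medium: serum-containing F12 medium, 10% FBS; benchmarks: tunicamycin 10 µg/mL and vehicle-only wells; read-out: percent activation relative to tunicamycin reference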
# Beta2AR agonist: agonists of human beta-2 adrenergic receptor inducing internalization | Am2.2-beta2AR cells, FAP receptor internalization, flow cytometry | response, % (test concentration not listed) | hit rate 0.43% among 340,000 | AID 504454;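 active = response above a set limit, near 3 SD of response in nonfluorescent compounds, cut at about 42% in these data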
# Target sequence (P07550 whole entry, looked up): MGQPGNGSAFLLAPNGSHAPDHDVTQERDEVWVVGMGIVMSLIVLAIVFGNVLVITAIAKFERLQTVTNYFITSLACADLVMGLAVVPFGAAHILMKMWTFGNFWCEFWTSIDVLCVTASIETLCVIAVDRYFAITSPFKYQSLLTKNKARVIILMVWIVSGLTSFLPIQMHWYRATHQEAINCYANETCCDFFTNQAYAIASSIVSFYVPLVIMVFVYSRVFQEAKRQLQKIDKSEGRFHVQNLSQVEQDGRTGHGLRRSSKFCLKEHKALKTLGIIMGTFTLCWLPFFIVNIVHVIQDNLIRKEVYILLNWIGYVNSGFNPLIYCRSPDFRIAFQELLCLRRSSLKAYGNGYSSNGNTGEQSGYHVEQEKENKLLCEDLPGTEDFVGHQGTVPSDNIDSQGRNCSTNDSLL
# Mdm2-MdmX inh: inhibitors of human Mdm2/MdmX interaction | O15151+Q00987 | SaOS-2 split-luciferase Mdm2/MdmX complementation, luminescence | inhibition, % at 8 µM | hit rate 3% among 330,000;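 active = inhibition of at least 50% at 8 µM in the primary screen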
# Mdm2-MdmX conf: confirmation of human Mdm2/MdmX interaction inhibitors. shares compounds with Mdm2-MdmX inh. Mdm2-MdmX binding, luminescent assay. inhibition, % at 8 µM. hit rate 55% among 10,000; in the data active = inhibition above about 40%
# Full FLuc ctr: full-length luciferase inhibition in Mdm2/MdmX counter-screen; SaOS-2 full-length luciferase counterscreen, luminescence; shares compounds with Mdm2-MdmX inh; inhibition, % at 8 µM; hit rate 77% among 6,200;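 active = mean inhibition at 8 µM reaching about 37%, which flags the compound as non-specific, limit read from the data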;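 also: p53-null SaOS-2 cells with luciferase driven by a doxycycline-inducible promoter; compound on cells about two nights before reading with doxycycline added after day one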
# Starred values were filed as active, the others as inactive; nt = no result shown. Sampled rows, rich in hits. Any-hit rate of the full collection: about 3.7%.
SMILES,Dynein transport,Mdm2 ligase inh,CHOP UPR activ,UPR XBP1 act,Beta2AR agonist,Mdm2-MdmX inh,Mdm2-MdmX conf,Full FLuc ctr
CCOC(=O)c1ccc2ncc(C(=O)OCC)c(Nc3ccc(N4CCOCC4)cc3)c2c1,-0.739,-7.8,0.4,-0.9,-2.4,68.1*,55.4*,55.4*
O=C(C1CC(=O)N(c2ccc3c(c2)OCCO3)C1)N1CCCC(C(F)(F)F)C1 (stereo unspecified),nt,nt,0.1,1.4,-4.1,13.7,nt,nt
COc1ccc(N2CCN(C(c3cccs3)C(C)NC(=O)C(=O)N3CCCC3)CC2)cc1 (stereo unspecified),nt,nt,-0.7,-2.1,3.8,-3.3,nt,nt
COc1cc2c3nnc(-c4ccc(F)cc4)c-3cn(Cc3ccccc3)c2cc1OC,-0.763,-30.6,2.9,3.7,-656.1,99.9*,93.5*,56.8*
C#CCOc1ccc(/C=C2\SC(=S)N(Cc3cccnc3)C2=O)cc1,0.586,-0.9,0.4,0.1,9.6,60.3*,70.5*,55.4*
COc1ccc(C(=O)Cn2cc([N+](=O)[O-])nc2C)cc1,nt,nt,-1.6,-5.8,7.0,5.0,nt,nt
C=CCn1c(SCc2c(C)noc2C)nc2cc(C(=O)O)ccc2c1=O,-0.516,-29.6,0.1,0.1,-3.4,22.0,nt,nt
Cn1nc(C(F)(F)F)c(-c2ccc(Br)cc2)c1NC(=O)Nc1ccc(F)cc1F,0.267,5.9,1.2,-2.6,13.4,90.7*,50.4*,39.4*
Cc1ccc(C(=O)CC(=O)c2ccccc2)cc1,nt,nt,6.6,-0.5,-3.6,-6.4,nt,nt
C#CCOCCOCCOCCNc1nc(N2CCN(C(=O)[C@H](CCC(=O)O)n3cc([C@@H](N)[C@H](C)CC)nn3)CC2)nc(N2CCN(C(=O)[C@H](CCC(=O)O)n3cc([C@@H](N)CC(N)=O)nn3)CC2)n1,nt,nt,2.8,-0.6,0.1,-5.0,nt,nt
COc1ccc(NS(=O)(=O)c2cccs2)cc1S(=O)(=O)N1CCOCC1,nt,nt,-0.2,-2.8,-1.4,17.6,nt,nt
CC(C)(C)c1ccc(-c2cc(-c3ccccc3O)[nH]n2)cc1,nt,nt,-3.3,-8.1,14.8,58.0*,64.9*,138.6*
CCOc1ccc(S(=O)(=O)NCc2ccccn2)cc1NC(=O)c1ccccc1F,nt,nt,0.6,21.6,18.9,56.6*,53.1*,72.0*
CN(C)N1C(N)=C(C#N)C(c2cccc3ccccc23)C2=C1CC(c1ccccc1)CC2=O (stereo unspecified),-0.818,-6.7,4.7,-2.6,8.2,63.5*,62.7*,42.5*
CCCCNc1ccc(C(CC(N)=O)NC(=O)Cc2ccc(Br)cc2)cc1[N+](=O)[O-] (stereo unspecified),-0.681,-5.5,0.6,2.9,-4.5,86.6*,60.2*,53.1*
O=C(Nc1nc2ccccc2n1CCOc1ccc(Cl)cc1)c1ccco1,0.666,-8.0,-0.1,3.4,-13.0,67.3*,49.6*,72.5*
C[C@@H]1CN(C(=O)c2ccc(OC3CCN(S(=O)(=O)N(C)C)CC3)cc2)C[C@H](C)O1,nt,nt,1.2,-0.6,3.5,7.2,nt,nt
CC[C@]1(c2ccccc2)C(=O)N(C(=O)OC)N1C(=O)OC,nt,nt,-1.0,-3.0,18.2,32.7,nt,nt
O=C(Nc1ccc(Cl)cc1)Nc1nnc(CSCc2ccccc2Cl)s1,-1.5,-48.8,-2.0,-1.4,6.3,60.7*,15.4,nt
N#Cc1c(N)nc(Sc2ccc(Cl)cc2)c(C#N)c1-c1ccccc1Cl,-1.2,-6.0,1.1,-4.6,-3.3,79.6*,48.0*,50.8*
CC1Nc2ncnc(N3CCc4ccccc4C3)c2N(Cc2ccc(Cl)cc2)C1=O (stereo unspecified),nt,nt,2.7,4.2,-1.0,28.5,nt,nt
Cc1ccc(N(Cc2cc(=O)[nH]c3ccccc23)C(=O)CCl)c(C)c1,nt,nt,5.9,-4.3,1.4,100.3*,100.2*,53.9*
CCc1ccc(-c2cc3c(=O)n(CC(=O)NCCCN4CCC(Cc5ccccc5)CC4)nc(C)n3n2)cc1,nt,nt,31.1,0.1,16.0,100.4*,98.8*,53.0*
Cc1nc2c(sc(=S)n2Cc2ccco2)c(=O)n1CC(=O)Nc1cc(F)ccc1F,nt,nt,7.7,-2.5,-0.7,30.6,nt,nt
O=C(Nc1nc2ccccc2n1CCOc1ccccc1)c1ccco1,-0.27,-9.8,-0.1,-0.2,12.8,52.9*,26.4,nt
COC(=O)[C@@]12CCCCN1[C@H](c1ccc(-c3cccc(Cl)c3)cc1)[C@@H]1C(=O)N(C)C(=O)[C@@H]12,nt,nt,1.4,2.5,8.7,77.8*,31.4,nt
Cc1ccc(O)c(C(=O)c2cc(C#N)c(=O)n(-c3nccs3)c2)c1,0.936,-1.5,-0.2,-1.4,-53.9,54.5*,31.5,nt
N=c1c2c(n(Cc3ccc(Cl)c(Cl)c3)c3c1CCC3)CCCC2,-0.0381,-20.4,-0.9,-1.9,2.9,73.7*,52.0*,45.3*
Cc1ccc(/C=C/C(=O)c2ccc(C)cc2)cc1,-1.59,3.5,3.2,6.5,-1.6,13.5,nt,nt
